# pPAFAH inh: pPAFAH enzyme inhibitors, primary screen, biochemical, fluorescence polarization, human | Platelet-activating factor acetylhydrolase (Homo sapiens), Q13093 | recombinant pPAFAH, FP-rhodamine probe fluorescence polarization | inhibition, % at 3.39 µM | actives 1.5% (n = 330,000) | AID 463082, 2010;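 active = inhibition above the mean inhibition across the screen plus 3 SD, cut at about 25% in these data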;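 note: inhibitors block binding of the rhodamine activity-based probe so polarization drops; 0% = enzyme with DMSO and 100% = wells lacking pPAFAH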
# PAFAH1B3 inh: PAFAH1B3 enzyme inhibitors, primary screen, biochemical, fluorescence polarization, human; Platelet-activating factor acetylhydrolase IB subunit alpha1 (Homo sapiens), Q15102; recombinant PAFAH1B3, FP-rhodamine probe; inhibition, % at 3.39 µM; actives 0.28% (n = 340,000);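 active = inhibition above the screen-wide average of all tested compounds plus 3 SD, cut at about 25% in these data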;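 note: 0% = enzyme with DMSO only and 100% = wells lacking PAFAH1B3 protein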
# UCH37 DUB inh: inhibitors of human UCH37 deubiquitinase, primary screen, biochemical, Ub-AMC cleavage, fluorescence; purified proteasome/UCH37; inhibition, % (concentration not given with the values); actives 0.33% (n = 330,000);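 active = mean inhibition over replicate wells above about 20%, limit read from the data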;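 note: 0% = compound-free wells with enzyme and 100% = wells lacking proteasome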
# Target sequence (Q9Y5K5 whole entry, looked up): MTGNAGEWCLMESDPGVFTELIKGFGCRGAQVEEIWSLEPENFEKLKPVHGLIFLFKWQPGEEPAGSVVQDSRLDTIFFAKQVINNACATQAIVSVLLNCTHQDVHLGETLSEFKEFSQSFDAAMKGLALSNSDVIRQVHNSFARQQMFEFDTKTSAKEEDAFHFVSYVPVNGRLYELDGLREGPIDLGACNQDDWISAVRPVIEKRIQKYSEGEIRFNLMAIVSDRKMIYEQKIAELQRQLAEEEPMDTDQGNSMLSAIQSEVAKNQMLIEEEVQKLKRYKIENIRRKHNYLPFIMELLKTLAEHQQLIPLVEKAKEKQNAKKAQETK
#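 Signal – fluorescence, ex 355 nm, em 460 nm · System – Proteasome-bound UCH37 · Input – 0.15 nM proteasome as dispensed · Timing – 30 min preincubation with enzyme, 25 min cleavage at room temperature · Read-out basis – percent inhibition of cleavage signal versus uninhibited and no-proteasome wells · Medium – Tris-HCl pH 7.4 with ATP-MgCl2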
# GRIN3A LBD mod: binders of NR3A ligand-binding domain, primary screen, biophysical, differential scanning fluorimetry, uHTS | actives 2.5% (n = 340,000) | NR3A LBD differential scanning fluorimetry, Tm shift; 0% = protein alone, 100% = glycine-bound protein | Tm shift relative to glycine control, % at 25 µM | Glutamate receptor ionotropic, NMDA 3A (GRIN3A) ligand-binding domain;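 active = melting temperature shift of at least 10% of the positive control shift, at one fixed dose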
# PAFAH2 inh: PAFAH2 enzyme inhibitors, primary screen, biochemical, fluorescence polarization, human | actives 0.99% (n = 340,000) | inhibition, % at 3.39 µM | recombinant PAFAH2, FP-rhodamine activity probe | AID 492956, 2010;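 active = inhibition above the mean over all tested compounds plus 3 SD, cut at about 30% in these data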;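 note: inhibitors block probe labeling of enzyme so polarization drops; 0% = enzyme with DMSO and 100% = wells lacking PAFAH2 protein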
# PAFAH1B2 inh: PAFAH1B2 enzyme inhibitors, primary screen, biochemical, fluorescence polarization, human | Platelet-activating factor acetylhydrolase IB subunit alpha2 (Homo sapiens), P68402 | inhibition, % at 3.39 µM | actives 1.2% (n = 340,000) | AID 492953, 2010 | recombinant PAFAH1B2, FP-rhodamine activity probe;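 active = inhibition above the mean of all tested compounds plus 3 SD, cut at about 24% in these data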;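 note: 0% = enzyme with DMSO and 100% = wells lacking PAFAH1B2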
# * hit, by the source's call; i = inactive; . = no result shown. Shown are actives, neighbours in structure and some others; about 4.8% of the full set was active somewhere.
SMILES,pPAFAH inh,PAFAH1B3 inh,UCH37 DUB inh,GRIN3A LBD mod,PAFAH2 inh,PAFAH1B2 inh
CN(Cc1c(C(=O)NN=Cc2cc(F)ccc2F)nnn1-c1nonc1N)C1CCCCC1,.,.,16,.,.,.
COc1cccc(C=NNC(=O)CCn2c3ccccc3c3ccccc32)c1,.,.,-1,.,.,.
CCN(CC)S(=O)(=O)c1cccc(C(=O)NN=Cc2ccccc2OCC(=O)O)c1,.,.,3,.,.,.
CCOC(=O)NN=Cc1ccc(OC)c(O)c1,.,.,5,.,.,.
COc1ccc(C2CC(c3ccc(C(F)(F)F)cc3)=NN2c2ccc(S(N)(=O)=O)cc2)cc1 (stereo not given),14,12,i,107*,-6,1
CCN(CC)S(=O)(=O)c1cc([N+](=O)[O-])ccc1N=Nc1c(O)[nH]c2ccccc12,-5,1,6,18*,4,3
CC(=NNC(=O)C(O)(c1ccccc1)c1ccccc1)c1ccc(C)o1,.,.,7,.,.,.
O=S(=O)(Nc1ccc(-n2cccc2)cc1)c1ccc(Cl)c(Cl)c1,17,0,5,35*,-6,7
CCOC(=O)c1sc(N(Cc2ccccc2)C(=O)COC(=O)c2ccc(O)cc2)nc1C,-18,-15,-1,29*,-24,-12
CC(=NNC(=O)c1ccco1)c1cccc(NC(=O)c2ccc(C)o2)c1,.,.,2,.,.,.
COc1ccc2cc(C=NNC(=O)c3ccc(CN(c4cccc(Cl)c4Cl)S(C)(=O)=O)cc3)c(Cl)nc2c1,.,.,-213,.,.,.
O=C(Nc1ccc2nc(-c3ccco3)[nH]c2c1)c1cccs1,6,6,3,13*,-3,3
O=C(CSC1=NS(=O)(=O)c2cc(Cl)ccc2N1)Nc1cccc(F)c1,-6,13,0,19*,-6,4
COc1ccc(/C=C/C(=O)c2ccc(NC(=O)c3cccs3)cc2)cc1OC,-7,-27,-4,16*,-40,-12
CCCOP(=O)(OCCC)c1c([N+](=O)[O-])cc(C(F)(F)F)cc1[N+](=O)[O-],0,7,2,11*,-1,5
Cc1cc(C)n2nc(-c3sccc3-n3cccc3)cc2n1,9,-10,-4,11*,0,3
CCC(C)(C)NC(=O)C(c1cccn1C)N(C(=O)Cn1nnc2ccccc21)c1ccc(F)cc1 (stereo not given),-3,3,4,1,3,2
Nc1cc(Cl)nc(NN=Cc2c(O)ccc3ccccc23)n1,.,.,-4,.,.,.
Cc1ccc(CNC(=O)COc2ccc(S(=O)(=O)N3CCOCC3)cc2)cc1,28*,4,1,10*,-5,3
Cc1cc(C)n2nc(-c3ccc(Br)cc3)cc2n1,6,10,-25,0,4,2
N#C/C(=C/c1ccc(O)c(O)c1)C(=O)NCc1ccc(Cl)cc1,30*,12,4,3,35*,53*
C/C(C=NNC(=O)c1ccncc1)=C\c1ccco1,.,.,23*,.,.,.
C#CCOCCOCCOCCNc1nc(N2CCN(C(=O)CCCCCCCCCCNC(=O)[C@H](CCCCN)n3cc(C[C@@H](C)CC)nn3)CC2)nc(N2CCN(C(=O)CCCCCCCCCCNC(=O)[C@H](CCCCN)n3cc(C[C@@H](C)CC)nn3)CC2)n1,-5,-4,.,19*,2,-2
COc1ccc(NC(=O)CSc2c3c(nc4cc(Cl)ccc24)CCCC3)cc1OC,-4,-3,11,14*,6,3
Cc1cc(C=NO)c(C)n1-c1cccc(Cl)c1,.,.,3,.,.,.
O=C(Nc1cccc(NC(=O)c2ccco2)c1)c1cccc(Br)c1,8,3,2,15*,-9,-4
CN1C(=O)/C(=C2/C=Cc3ccccc3N2CCCS(=O)(=O)O)SC1=S,1,6,24*,1,1,3
